ChEMBL document CHEMBL1131456, “Synthesis, pharmacological characterization, and quantitative structure-activity relationship analyses of 3,7,9,9-tetraalkylbispidines: derivatives with specific bradycardic activity” (J Med Chem, 1998)

Tests used:
[1] = organism: Cavia porcellus; experiment: Sum of the scores of decrease of the sinus rate and selectivity versus the decrease in force of contraction; assay type: functional
[2] = Selectivity quotient (F75/SR75); # means very high (estimated); assay type: functional
How it was run: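 Isolated atria in oxygenated buffer at 35 °C. Spontaneously beating right atria gave sinus rate; left atria paced at 2 Hz with 1 ms rectangular pulses gave isometric force of contraction. Cumulative concentration-response curves used up to five concentrations. EC75 (25% decrease from predrug value) was taken as the geometric mean of individual values. Quotient is F75/SR75.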

[3] = organism: Rattus norvegicus; experiment: Total score (SS)
[4] = organism: Rattus norvegicus; experiment: Score point for the selectivity versus additional effect R&T interval.; assay type: functional
[5] = system: Rattus norvegicus; experiment: In vivo activity in anesthetized rat was measured as the R alpha T-interval of the rat ECG which reflects the time from ventricular excitation to recovery; assay type: functional, Cardiac ventricle
How it was run: (§1)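 Male Wistar rats (280–360 g) under urethane (1.25 g/kg ip), intubated and breathing spontaneously. Femoral arterial pressure was recorded with needle-electrode ECG, analysed every 30 s. Compound was given by continuous femoral-vein infusion at 0.1 mL/min, with concentration raised tenfold every 10 min (3 doses). ED75/ED125 is the dose giving a 25% decrease/increase from the predrug value, reported as the geometric mean of individual EDs.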

[6] = system: Rattus norvegicus; experiment: In vivo activity in anesthetized rat was measured as the diastolic arterial pressure which provides information on the peripheral resistance of the cardiovascular system and selectivity regarding bradycardia; assay type: functional, Artery; how it was run: as §1
[7] = organism: Cavia porcellus; experiment: In vitro activity in guinea pig atria as the functional refractory period (FRP), which is the shortest interval between a double stimulus causing a double contraction.
How it was run: (§2)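 Isolated guinea pig atria in oxygenated buffer at 35 °C. Right atria beat spontaneously; left atria were paced at 2 Hz with 1 ms rectangular pulses and isometric contractions were recorded. Cumulative concentration–response curves were run with up to five concentrations. EC75/EC125 is the concentration giving a 25% decrease/increase from the predrug value, reported as the geometric mean of individual ECs.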

[8] = system: Rattus norvegicus; experiment: In vivo activity in anesthetized rat was measured as heart rate which provides information on in vivo bradycardic activity; assay type: functional; how it was run: as §1
[9] = organism: Cavia porcellus; experiment: Score value indicates selectivity versus the decrease in force of contraction; assay type: functional
[10] = organism: Cavia porcellus; experiment: Score value indicates decrease of the sinus rate; assay type: functional
[11] = organism: Cavia porcellus; experiment: In vitro activity in guinea pig atria was measured as rate of spontaneously beating right atrium (SR) which reflects the activity of the sinus node; assay type: functional; details: Cardiac atrium; how it was run: as §2
[12] = Partition coefficient (logP); assay type: physicochemical; details: octanol/water; read-out: logP
How it was run: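 Lipophilicity was measured by reversed-phase HPLC. Mobile phase was methanol/0.005 M phosphate buffer pH 4 (60/40) with 0.1% SDS and 0.1 M NaClO4, at 23.0 ± 0.5 °C, with UV detection at 205 nm.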

[13] = organism: Rattus norvegicus; experiment: Score value indicates selectivity against the undesired effect on diastolic blood pressure; assay type: functional, Artery
[14] = organism: Rattus norvegicus; experiment: Selectivity quotient (DAP125/HR75)
[15] = organism: Rattus norvegicus; experiment: Score value indicates desire effect on heart rate; assay type: functional
[16] = organism: Rattus norvegicus; experiment: Selectivity quotient (R&T125/HR75)
[17] = organism: Cavia porcellus; experiment: Selectivity quotient (FRP125/SR75); assay type: functional
How it was run: (§3)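 Atrial selectivity quotients were calculated from the guinea pig atrial EC values as F75/SR75 and FRP125/SR75.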

[18] = organism: Cavia porcellus; experiment: Score point for the selectivity versus additional effect FRP.; assay type: functional
[19] = organism: Cavia porcellus; experiment: Selectivity quotient (F75/SR75); assay type: functional; how it was run: as §3
[20] = Selectivity quotient (DAP125/HR75); # means very high (estimated); assay type: functional
How it was run: (§4)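 Male Wistar rats (280–360 g), urethane-anesthetized (1.25 g/kg ip), breathing spontaneously. Femoral artery pressure gave diastolic pressure; subcutaneous needle ECG gave heart rate and RαT interval (R onset to T apex), analyzed every 30 s. Femoral vein infusion at 0.1 mL/min, concentration raised tenfold every 10 min (3 doses). ED75/ED125 (25% change from predrug) were geometric means; quotients DAP125/HR75 and RαT125/HR75.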

[21] = organism: Cavia porcellus; experiment: In vitro activity in guinea pig atria was measured as the peak force of contraction (F) of a stimulated left atrium; assay type: functional; details: Cardiac atrium; how it was run: as §2
[22] = Selectivity quotient (FRP125/SR75); # # means very low (estimated); assay type: functional
[23] = Selectivity quotient (R&T125/HR75); # # means very low (estimated); assay type: functional; how it was run: as §4

| Structure (SMILES) | logP [12] | Score [1] | Selectivity quotient [2] | total score (SS) [3] | Score [4] | ED125 [5] | ED125 [6] | EC125 [7] | ED75 [8] | Score [9] | Score [10] | EC75 [11] | Score [13] | Selectivity quotient [14] | Score [15] | Selectivity quotient [16] | Selectivity quotient [17] | Score [18] | Selectivity quotient [19] | EC75 [21] | other results |
| --- | --- | --- | --- | --- | --- | --- | --- | --- | --- | --- | --- | --- | --- | --- | --- | --- | --- | --- | --- | --- | --- |
| C1CCC2(C1)C1CN(CC3CC3)CC2CN(CC2CC2)C1 [TEDISAMIL] | 4.19 | 5 |  | 5 | 4 | 2.5 µM/kg |  | 0.76 µM | 5.3 µM/kg | 0 | 5 | 1.3 µM | 0 |  | 5 | 0.47 | 0.56 | 3 | 37.6 | 49 µM | Selectivity quotient [20]: # |
| CC(C)N1CC2CN(C(C)C)CC(C1)C2(C)C | 2.48 | 0 | # | -2 | 4 | 18 µM/kg |  | 111 µM | 52 µM/kg | -2 | 2 | 10.9 µM | -3 | 1 | 1 | 0.35 | 10.2 | 0 |  |  |  |
| CCC1(C)C2CN(CC3CCCCC3)CC1CN(CC1CCCCC1)C2 (centres undefined) | 6.65 | -3 |  | 4 | 3 | 5.5 µM/kg |  | 0.68 µM |  | -6 | 3 | 6.2 µM | 0 |  | 4 | 0.5 | 0.11 | 5 | 0.76 | 4.69 µM | Selectivity quotient [20]: # |
| CCCCCCN1CC2CC(CN(C)C2)C1 | 3.18 | -5 |  | -2 | 5 | 8.4 µM/kg |  | 1.4 µM | 46 µM/kg | -5 | 0 |  | -3 | 1 | 1 | 0.18 |  | 6 | 1 | 83.8 µM | Selectivity quotient [22]: very low |
| CCCCC1(CCCC)C2CN(CC3CCCCC3)CC1CN(C(C)C)C2 | 7.61 | 0 |  | 3 | 5 | 1.1 µM/kg | >66 µM/kg | 1.45 µM | 9.3 µM/kg | -5 | 5 | 1.9 µM | -1 | >7 | 4 | 0.12 | 0.76 | 3 | 1.92 | 3.65 µM |  |

Now from value to compound, other results behind:

| logP [12] | Structure (SMILES) | Score [1] | Selectivity quotient [2] | total score (SS) [3] | Score [4] | ED125 [5] | ED125 [6] | EC125 [7] | ED75 [8] | Score [9] | Score [10] | EC75 [11] | Score [13] | Selectivity quotient [14] | Score [15] | Selectivity quotient [16] | Selectivity quotient [17] | Score [18] | Selectivity quotient [19] | EC75 [21] | other results |
| --- | --- | --- | --- | --- | --- | --- | --- | --- | --- | --- | --- | --- | --- | --- | --- | --- | --- | --- | --- | --- | --- |
| 3.7 | CCCCN1CC2CN(CC(C)C)CC(C1)C2(C)C | 4 | # | 4 | 5 | 0.73 µM/kg | >41 µM/kg | 0.82 µM | 5.7 µM/kg | 0 | 4 | 3.07 µM | -1 | >7 | 5 | 0.13 | 0.27 | 4 |  |  |  |
| 3.85 | CCCN1CC2CN(CCC)CC(C1)C2(CC)CC | 3 | # | 1 | 5 | 2.1 µM/kg | 10 µM/kg | 1.52 µM | 12 µM/kg | 0 | 3 | 3.53 µM | -3 | 0.8 | 4 | 0.18 | 0.43 | 4 |  |  |  |
| 8.26 | CCCCCCN1CC2CN(CCCCCC)CC(C1)C2(CC)CCCC (centres undefined) | 2 |  | -3 | 6 | 4 µM/kg |  | 1.27 µM |  | -4 | 6 | 0.6 µM | -3 | 1 | 0 |  | 2.12 | 2 | 2.32 | 1.39 µM | Selectivity quotient [23]: very low |
| 5.32 | C=CCCN1CC2CN(CC(C)C)CC(C1)C2(CCC)CCC | 6 |  | 3 | 6 | 0.32 µM/kg | 2.4 µM/kg | 0.73 µM | 3.5 µM/kg | 0 | 6 | 0.44 µM | -3 | 0.68 | 6 | 0.09 | 1.66 | 3 | 52.5 | 23.1 µM |  |
| 3.88 | CCCCN1CC2CN(CCCC)CC(C1)C2(C)C | 4 |  | -1 | 5 | 0.57 µM/kg | 0.2 µM/kg | 1 µM | 5.3 µM/kg | 0 | 4 | 3 µM | -6 | 0.04 | 5 | 0.11 | 0.33 | 4 | 35 | 104 µM |  |
